The results in this text go back to ChEMBL document CHEMBL1629413, “Hirsutalins A-H, eunicellin-based diterpenoids from the soft coral Cladiella hirsuta” (J Nat Prod, 2010).

A short description of test [1]: Cytotoxicity against human Hep3B cells by MTT assay. In kind it is functional, cell-based, Hep 3B2. An outline of the steps:
(§1)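 Tumor cell lines from ATCC. Viability measured by MTT colorimetric method in duplicate, with doxorubicin as positive control. Read-out reported as IC50.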

The test system of a further test is Ca9-22. Put plainly: Cytotoxicity against human Ca9-22 cells by MTT assay. Type of test: functional, cell-based. An outline of the steps:
as §1
(In general: Tetrazolium dyes change colour on reduction, which living cells bring about.)

The subject of another test is A549. The test can be described thus: Cytotoxicity against human A549 cells by MTT assay. In kind it is functional, cell-based. In short, it runs like this: as §1
The subject of test [2] is RAW264.7. The test can be described thus: Antiinflammatory activity in mouse RAW264.7 cells assessed as accumulation of LPS-induced COX-2 at 10 uM by immunoblot analysis. Type of test: functional. An outline of the steps: (§2)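 RAW264.7 macrophages (ATCC) stimulated with LPS, with test compound at 10 μM. iNOS and COX-2 protein levels measured by western blotting. Levels expressed as % of cells treated with LPS alone.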

Test [3] deals with RAW264.7. Put plainly: Antiinflammatory activity in mouse RAW264.7 cells assessed as accumulation of LPS-induced iNOS at 10 uM by immunoblot analysis. Type of test: functional. In short, it runs like this: as §2
In a further test the test system is MDA-MB-231. The test can be described thus: Cytotoxicity against human MDA-MB-231 cells by MTT assay. Type of test: functional, cell-based. In short, it runs like this: as §1
The next test deals with MCF7. The test can be described thus: Cytotoxicity against human MCF7 cells by MTT assay. In kind it is functional, cell-based. In short, it runs like this: as §1
The subject of the next test is HepG2. The test can be described thus: Cytotoxicity against human HepG2 cells by MTT assay. In kind it is functional, cell-based. In short, it runs like this:
as §1

Usually IC50 stands for the concentration at which inhibition is half-maximal. Lower therefore signals greater potency. Take `C=C1C[C@H]2O[C@H]([C@@H]3[C@@H]([C@@H](C)COC(=O)CCC)CC=C(C)[C@@H]32)[C@](C)(OC(=O)[C@H](O)CC)CC[C@@H]1O` [HIRSUTALIN A]: the IC50 in test [1] was 29 µM; in the test with Ca9-22, 35 µM; with A549, 28 µM.

For `C=C1CC[C@H]([C@@H](C)COC(C)=O)[C@@H]2[C@H]1[C@H]1CC(=C)[C@@H](O)CC(OC(=O)C(CC)OC(=O)CCC)[C@@](C)(O)[C@@H]2O1` (some centres not stated) [HIRSUTALIN B], the Activity with RAW264.7 [2] was 49%; in the test with RAW264.7 [3] it was 6.8%.

`C=C1CC[C@H]([C@@H](C)CO)[C@@H]2[C@H]1[C@H]1CC(=C)[C@@H](O)CC[C@@](C)(OC(=O)C(CC)OC(=O)CCC)[C@@H]2O1` (some centres not stated) [HIRSUTALIN C]: the Activity with RAW264.7 [3] was 43.6%.

For the compound `C=C1CC[C@H]([C@@H](C)CO)[C@@H]2[C@H]1[C@H]1CC(=C)[C@@H](O)CC[C@@](C)(OC(=O)C(CC)OC(C)=O)[C@@H]2O1` (some centres not stated) [HIRSUTALIN D], the Activity in the test with RAW264.7 [3] is on record as 3.3%.

As for `CCCC(=O)O[C@]1(C)CC[C@H](O)[C@@](C)(O)C[C@H]2O[C@@H]1[C@H]1[C@@H]2C(C)=CC[C@@H]1C(C)C` [HIRSUTALIN E], the IC50 in test [1] was 14 µM; with MDA-MB-231, 41 µM; in the test with MCF7, 35 µM; with HepG2 it was 4.7 µM; in the test on Ca9-22 it was 34 µM; with A549, 34 µM.

`C=C1CC[C@H]([C@@H](C)CO)[C@@H]2[C@H]1C(=O)C[C@@](C)(O)[C@H]1CC[C@@](C)(OC(=O)C(CC)OC(=O)CCC)[C@@H]2O1` (some centres not stated) [HIRSUTALIN F]: the IC50 in test [1] was determined as 29 µM; with MCF7, 32 µM; with HepG2, 29 µM.

For `C=C1CC[C@H]([C@@H](C)COC(C)=O)[C@@H]2[C@H]1[C@H]1C[C@](C)(O)[C@@H](O)CC[C@@](C)(OC(=O)CCC)[C@@H]2O1` [HIRSUTALIN H], in the test on RAW264.7 [3], the Activity worked out at 32.3%.
